Measurements as given in ChEMBL document CHEMBL2375318, “Design, synthesis and antimicrobial activity of novel benzothiazole analogs” (Eur J Med Chem, 2013).
Converted amounts (≈) assume the structure as drawn.

Assays:
Escherichia coli = experiment: Antimicrobial activity against Escherichia coli ATCC 35218 after 18 to 24 hrs by micro-dilution method; format: functional
Aspergillus fumigatus = experiment: Antimicrobial activity against Aspergillus fumigatus clinical isolate after 18 to 24 hrs by micro-dilution method; format: functional
Outline: (§1)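 Broth micro-dilution MIC, fungi. Fresh broth cultures were made in normal saline. Compounds were serially diluted in microtiter plates across 8 concentrations, 100 down to 0.78. Standardized inoculum was 1–2 × 10^7 cfu/ml. Medium was Sabouraud dextrose pH 7.3 ± 0.2. Plates were incubated aerobically at 37 °C for 18–24 h. MIC is the lowest concentration with no visible growth or turbidity versus control. Fluconazole was the reference.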

Candida albicans [1] = experiment: Antifungal activity against Candida albicans clinical isolate after 18 to 24 hrs by micro-dilution method; format: functional; outline: as §1
Klebsiella pneumoniae = experiment: Antimicrobial activity against Klebsiella pneumoniae clinical isolate after 18 to 24 hrs by micro-dilution method; format: functional
Cryptococcus neoformans = experiment: Antifungal activity against Cryptococcus neoformans clinical isolate after 18 to 24 hrs by micro-dilution method; format: functional; outline: as §1
[2] = Cytotoxicity against human RBC assessed as hemolytic activity at 100 uM after 1 hr by spectophotometry; format: cell-based, Erythrocyte; settings: red blood cells (RBC), read-out: Activity
Outline: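 Hemolysis, fresh human blood. RBCs were washed three times in PBS (spun 3000 rpm, 7 min, room temperature) and adjusted to 5×10^8 cells/ml. Cell suspension was added to buffer holding 100 μM compound in 1% v/v DMSO/PBS. Controls were 1% DMSO/PBS and sterile water. Samples were shaken at 37 °C for 1 h, spun at 1300 rpm for 5 min, and supernatant absorbance read at 540 nm.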

Enterococcus faecalis = experiment: Antimicrobial activity against Enterococcus faecalis clinical isolate after 18 to 24 hrs by micro-dilution method; format: functional
Pseudomonas aeruginosa = experiment: Antimicrobial activity against Pseudomonas aeruginosa ATCC 27893 after 18 to 24 hrs by micro-dilution method; format: functional
Candida albicans [3] = experiment: Antifungal activity against Candida albicans ATCC 90028 after 18 to 24 hrs by micro-dilution metho; format: functional; outline: as §1
Staphylococcus aureus = experiment: Antimicrobial activity against Staphylococcus aureus ATCC 25323 after 18 to 24 hrs by micro-dilution method; format: functional
Candida tropicalis = experiment: Antifungal activity against Candida tropicalis ATCC 750 after 18 to 24 hrs by micro-dilution method; format: functional; outline: as §1
Shigella boydii = experiment: Antimicrobial activity against Shigella boydii clinical isolate after 18 to 24 hrs by micro-dilution method; format: functional
Pichia kudriavzevii = experiment: Antifungal activity against Candida krusei ATCC 6258 after 18 to 24 hrs by micro-dilution method; format: functional; outline: as §1
Salmonella typhi = experiment: Antimicrobial activity against Salmonella typhi MTCC 3216 after 18 to 24 hrs by micro-dilution method; format: functional, Salmonella enterica subsp. enterica serovar Typhi; settings: Salmonella enterica
Outline: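 Broth microdilution with twofold serial dilutions from 100 down to 0.78, eight concentrations. Fresh cultures were made up in normal saline, and 0.1 ml of standardized inoculum (1–2 × 10^7 cfu/ml) was added per well. Plates were incubated aerobically at 37 °C for 18–24 h on Mueller-Hinton agar/Luria broth. MIC was the lowest concentration with no visible turbidity compared with the control.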

Aspergillus niger = experiment: Antimicrobial activity against Aspergillus niger clinical isolate after 18 to 24 hrs by micro-dilution method; format: functional; outline: as §1

Compound | MIC (Escherichia coli) [µg/mL] | MIC (Aspergillus fumigatus) [µg/mL] | MIC (Candida albicans [1]) [µg/mL] | MIC (Klebsiella pneumoniae) [µg/mL] | MIC (Cryptococcus neoformans) [µg/mL] | hemolysis at 1 h, 100 µM [2] [%] | MIC (Enterococcus faecalis) [µg/mL] | MIC (Pseudomonas aeruginosa) [µg/mL] | MIC (Candida albicans [3]) [µg/mL] | MIC (Staphylococcus aureus) [µg/mL] | MIC (Candida tropicalis) [µg/mL] | MIC (Shigella boydii) [µg/mL] | MIC (Pichia kudriavzevii) [µg/mL] | MIC (Salmonella typhi) [µg/mL] | MIC (Aspergillus niger) [µg/mL]
CCc1ccc(-n2cc(CN(Cc3cn(-c4ccc(CC)cc4)nn3)c3nc4ccccc4s3)nn2)cc1 | 50 (≈ 96 µM) | > 100 | > 100 | > 100 | > 100 | 48.3 | > 100 | > 100 | > 100 | > 100 | > 100 | > 100 | > 100 | > 100 | > 100
Fc1cccc(-n2cc(CN(Cc3cn(-c4cccc(F)c4)nn3)c3nc4ccccc4s3)nn2)c1 | > 100 | > 100 | > 100 | > 100 | > 100 | 29.8 | > 100 | > 100 | > 100 | > 100 | > 100 | > 100 | > 100 | > 100 | > 100
O=[N+]([O-])c1ccc(-n2cc(CN(Cc3cn(-c4ccc([N+](=O)[O-])cc4)nn3)c3nc4ccccc4s3)nn2)cc1 | > 100 | > 100 | > 100 | > 100 | > 100 | 27.9 | > 100 | > 100 | > 100 | > 100 | > 100 | > 100 | > 100 | > 100 | > 100
Cc1ccc(-n2cc(CN(Cc3cn(-c4ccc(C)c(C)c4)nn3)c3nc4ccccc4s3)nn2)cc1C | > 100 | > 100 | > 100 | > 100 | > 100 | 43 | > 100 | > 100 | > 100 | > 100 | > 100 | > 100 | > 100 | > 100 | > 100
Clc1ccccc1-n1cc(CN(Cc2cn(-c3ccccc3Cl)nn2)c2nc3ccccc3s2)nn1 | 12.5 (≈ 23.4 µM) | > 100 | > 100 | 50 (≈ 93.7 µM) | > 100 | 19.5 | 6.25 (≈ 11.7 µM) | 12.5 (≈ 23.4 µM) | > 100 | 25 (≈ 46.9 µM) | > 100 | > 100 | > 100 | 6.25 (≈ 11.7 µM) | > 100
Clc1ccc(-n2cc(CN(Cc3cn(-c4ccc(Cl)cc4)nn3)c3nc4ccccc4s3)nn2)cc1 | 12.5 (≈ 23.4 µM) | 6.25 (≈ 11.7 µM) | 25 (≈ 46.9 µM) | 50 (≈ 93.7 µM) | 3.12 (≈ 5.85 µM) | 4.35 | 3.12 (≈ 5.85 µM) | 6.25 (≈ 11.7 µM) | 6.25 (≈ 11.7 µM) | 6.25 (≈ 11.7 µM) | 12.5 (≈ 23.4 µM) | > 100 | 6.25 (≈ 11.7 µM) | 6.25 (≈ 11.7 µM) | 6.25 (≈ 11.7 µM)
